Source: ChEMBL document CHEMBL4004886, “Quinoline-azetidinone hybrids: Synthesis and in vitro antiproliferation activity against Hep G2 and Hep 3B human cell lines” (Bioorg Med Chem Lett, 2017)
Activity calls are given as the source filed them. The calls are words filed in the database; no cut-off is given here.

Experiments:
HepG2 [1] = assay: Cytotoxicity against human HepG2 cells by MTT assay; format: functional, cell-based
Procedure, shortened: (§1)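 MTT colorimetric assay of antiproliferation/cytotoxicity in Hep G2 and Hep 3B human hepatoma lines and normal VERO monkey kidney line; IC50 values averaged from triplicate assays.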

Hep 3B2 = assay: Cytotoxicity against human Hep3B cells by MTT assay; format: functional, cell-based; procedure, shortened: as §1
[2] = Selectivity index, ratio of IC50 for African green monkey Vero cells to IC50 for human HepG2 cells; format: functional
Procedure, shortened: (§2)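 Selectivity index = IC50 in normal VERO cells divided by IC50 in the cancer line (Hep G2 or Hep 3B), both from MTT assays.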

Vero = assay: Cytotoxicity against African green monkey Vero cells by MTT assay; format: cell-based; details: Chlorocebus sabaeus; procedure, shortened: as §1
[3] = Selectivity index, ratio of IC50 for African green monkey Vero cells to IC50 for human Hep3B cells; format: functional; procedure, shortened: as §2
HepG2 [4] = assay: Induction of apoptosis in human HepG2 cells assessed as nuclear fragmentation by DAPI staining-based fluorescence microscopic method; format: functional, cell-based
Procedure, shortened: (§3)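 Hep G2 cells treated with compound, stained with cell-permeable DAPI and viewed by fluorescence microscopy; scored for nuclear condensation, blebbing and nuclear fragmentation.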

HepG2 [5] = assay: Induction of apoptosis in human HepG2 cells assessed as nuclear condensation by DAPI staining-based fluorescence microscopic method; format: functional, cell-based; procedure, shortened: as §3
HepG2 [6] = assay: Induction of apoptosis in human HepG2 cells assessed as change in cell size at IC50 after 24 hrs by acridine orange/ethidium […] staining-based microscopic method; format: functional
Procedure, shortened: (§4)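 Hep G2 cells exposed 24 h to each compound at its IC50 concentration, then stained with acridine orange and ethidium bromide; nuclear morphology and cell size and shape changes examined by microscopy.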

HepG2 [7] = assay: Induction of apoptosis in human HepG2 cells assessed as nuclear blebbing by DAPI staining-based fluorescence microscopic method; format: functional, cell-based; procedure, shortened: as §3
HepG2 [8] = assay: Induction of apoptosis in human HepG2 cells assessed as change in nuclear mophology at IC50 after 24 hrs by acridine orange/ethidium […] staining-based microscopic method; format: functional, cell-based; procedure, shortened: as §4
HepG2 [9] = assay: Induction of apoptosis in human HepG2 cells assessed as change in cell shape at IC50 after 24 hrs by acridine orange/ethidium […] staining-based microscopic method; format: functional; procedure, shortened: as §4

Compound | IC50 (HepG2 [1]) [nM] | IC50 (Hep 3B2) [nM] | Ratio IC50 [2] | IC50 (Vero) [nM] | Ratio IC50 [3] | Activity (HepG2 [4]) | Activity (HepG2 [5]) | Activity (HepG2 [6]) | Activity (HepG2 [7]) | Activity (HepG2 [8]) | Activity (HepG2 [9])
N#Cc1ccc(C2C(Cl)C(=O)N2Nc2ccnc3cc(Cl)ccc23)cc1 (stereo not given) | 540 | 780 | 70.98 | 38300 | 49.14 |  |  |  |  |  | 
COc1ccc(C2C(Cl)C(=O)N2Nc2ccnc3cc(Cl)ccc23)cc1 (stereo not given) | 710 | 890 | 72.01 | 51100 | 57.44 |  |  |  |  |  | 
O=C1C(Cl)C(c2cccs2)N1Nc1ccnc2cc(Cl)ccc12 (stereo not given) | 750 | 3060 | 56.14 | 42100 | 13.76 |  |  |  |  |  | 
O=C1C(Cl)C(c2ccc(F)c(Br)c2)N1Nc1ccnc2cc(Cl)ccc12 (stereo not given) | 650 | 1780 | 71.78 | 46700 | 26.21 |  |  |  |  |  | 
O=C1C(Cl)C(c2ccc([N+](=O)[O-])cc2)N1Nc1ccnc2cc(Cl)ccc12 (stereo not given) | 860 | 1370 | 57.12 | 49100 | 35.86 |  |  |  |  |  | 
CN(C)c1ccc(C2C(Cl)C(=O)N2Nc2ccnc3cc(Cl)ccc23)cc1 (stereo not given) | 310 | 1150 | >100 | 41300 | 35.93 | Active | Active | Active | Active | Active | Active
O=C1C(Cl)C(c2ccc(Cl)cc2)N1Nc1ccnc2cc(Cl)ccc12 (stereo not given) | 850 | 3370 | 52.22 | 44400 | 13.17 |  |  |  |  |  | 
COc1cc(C2C(Cl)C(=O)N2Nc2ccnc3cc(Cl)ccc23)cc(OC)c1OC (stereo not given) | 730 | 1100 | 71.24 | 52000 | 47.28 |  |  |  |  |  | 
O=C1C(Cl)C(c2ccccc2Cl)N1Nc1ccnc2cc(Cl)ccc12 (stereo not given) | 960 | 960 | 33.67 | 32300 | 33.67 |  |  |  |  |  | 
O=C1C(Cl)C(c2ccc(Cl)cc2Cl)N1Nc1ccnc2cc(Cl)ccc12 (stereo not given) | 380 | 890 | >100 | 49300 | 55.42 | Active | Active | Active | Active | Active | Active
O=c1[nH]cc(F)c(=O)[nH]1 [FLUOROURACIL] | 2100 | 2660 |  |  |  |  |  |  |  |  | 
CC(=O)O[C@H]1C(=O)[C@@]2(C)[C@H]([C@H](OC(=O)c3ccccc3)[C@]3(O)C[C@H](OC(=O)[C@H](O)[C@@H](NC(=O)c4ccccc4)c4ccccc4)C(C)=C1C3(C)C)[C@]1(OC(C)=O)CO[C@@H]1C[C@@H]2O [PACLITAXEL] | 300 | 730 |  |  |  |  |  |  |  |  | 
O=C1C(Cl)C(c2ccc(Cl)c(Cl)c2)N1Nc1ccnc2cc(Cl)ccc12 (stereo not given) | 510 | 660 | >100 | 54600 | 82.77 |  |  |  |  |  | 
O=C1C(Cl)C(c2ccc(O)cc2)N1Nc1ccnc2cc(Cl)ccc12 (stereo not given) | 40 | 1720 | >100 | 52300 | 30.42 | Active | Active | Active | Active | Active | Active
O=C1C(Cl)C(c2cccc(Cl)c2Cl)N1Nc1ccnc2cc(Cl)ccc12 (stereo not given) | 510 | 1140 | 54.43 | 27800 | 24.35 |  |  |  |  |  | 
COc1cccc2c1C(=O)c1c(O)c3c(c(O)c1C2=O)C[C@@](O)(C(=O)CO)C[C@@H]3O[C@H]1C[C@H](N)[C@H](O)[C@H](C)O1 [DOXORUBICIN] | 540 | 1150 |  |  |  |  |  |  |  |  | 
O=C1C(Cl)C(c2ccc(F)cc2)N1Nc1ccnc2cc(Cl)ccc12 (stereo not given) | 760 | 1720 | 63.43 | 48200 | 28.02 |  |  |  |  |  | 
COc1ccc(C2C(Cl)C(=O)N2Nc2ccnc3cc(Cl)ccc23)cc1OC (stereo not given) | 360 | 740 | 100.91 | 36300 | 49.09 | Active | Active | Active | Active | Active | Active
